What was measured:
[1] = melting temperature; fluorescence melt of hairpins on a sequencing array, two-state fit, raised by 9.35 °C to match UV melts; conditions: sodium 0.088 M
Method in brief: (§1)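 On a sequenced MiSeq flow cell, library hairpins with annealed Cy3 and quencher oligos were imaged for Cy3 fluorescence in 2.5 °C steps up to 60 °C, in 50 mM Na-HEPES pH 8.0, 25 mM NaCl. Normalisation used pre-quench Cy3 and control constructs. Bootstrapped two-state fits gave melting temperature and folding enthalpy, combined by inverse variance across four replicates and with fitted temperatures raised by 9.35 °C to match UV melts.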

[2] = folding enthalpy; higher = less favourable; fluorescence melt of hairpins on a sequencing array, two-state fit; conditions: sodium 0.088 M
Method in brief: as §1

Row | Sequence | Tm [1] | folding enthalpy [2]
1 | GCGTAAGCGAAAGCTCGC (((..(((....)))))) | 48.4 °C | -17.6 kcal/mol
2 | GATCCTCCAAAGGATC ((((((....)))))) | 50.4 °C | -28.8 kcal/mol
3 | GATACACGAAAGTGATC (((.(((....)))))) | 36.8 °C | -12.4 kcal/mol
4 | GGTCTAGGAAACTAGACC (((((((....))))))) | 60.5 °C | -47.7 kcal/mol
5 | GCCCTCGAAAGAGCGGGC ((((((....)))..))) | 50.1 °C | -29.2 kcal/mol
6 | GATCACTACTGTGATC ((((((....)))))) | 56.5 °C | -42 kcal/mol
7 | GATCAACACATTGATC ((((((....)))))) | 44.9 °C | -36.9 kcal/mol
8 | GACCGCGGAAACGCGATC ((.((((....)))).)) | 50.7 °C | -14.8 kcal/mol
9 | GCGAGACGAAAGTCACGC (((.(((....))).))) | 68.5 °C | -31.5 kcal/mol
10 | GTAGACGAAAGTCGCTAC ((((((....)))..))) | 40.5 °C | -10.8 kcal/mol
11 | GCTCCGCGAAAGCTCAGC (((..((....))..))) | 27.2 °C | -9.77 kcal/mol
12 | GATCTACTGTAGATC ((((((...)))))) | 41.1 °C | -36.8 kcal/mol
13 | GATCTAGACGTAGATC ((((((....)))))) | 44.8 °C | -38.9 kcal/mol
14 | GACATGACGAAAGTCGTC (((..(((....)))))) | 41.6 °C | -10.3 kcal/mol
15 | GATCCTCCGAGGATC ((((((...)))))) | 53.1 °C | -33.1 kcal/mol
16 | GCGGAGTTCCGC ((((....)))) | 59.6 °C | -23.4 kcal/mol
17 | GTACGTGAAAACGTAC ((((((....)))))) | 59.5 °C | -37 kcal/mol
18 | GAGCGCACGAAAGTGCTC (((..(((....)))))) | 38.1 °C | -8.27 kcal/mol
19 | GATCAATCGCTTGATC ((((((....)))))) | 45.5 °C | -44.9 kcal/mol
20 | GATAGACCGAAAGGTATC (((..(((....)))))) | 28.2 °C | -11.3 kcal/mol
21 | GATCCGTAACGGATC ((((((...)))))) | 57.6 °C | -34.1 kcal/mol
22 | GATCTTCGGTAAGATC ((((((....)))))) | 41.3 °C | -34 kcal/mol
23 | GTACAAGGAAACTTGCAC ((.((((....)))).)) | 34.1 °C | -25.4 kcal/mol
24 | GATCCCGCGTGGGATC ((((((....)))))) | 59.9 °C | -38.4 kcal/mol

Row | Sequence | Tm [1] | folding enthalpy [2]
25 | GCGACTATTCGC ((((....)))) | 47.4 °C | -19.3 kcal/mol
26 | GCCACACCGAAAGGTGGC (((..(((....)))))) | 55.6 °C | -12.3 kcal/mol
27 | GATCCTTCAAGGATC ((((((...)))))) | 54.7 °C | -36.9 kcal/mol
28 | GTTGTGGGAAACTACGAC ((.((.(....).)).)) | 33.8 °C | -14.3 kcal/mol
29 | ACTCCGAAAGGAGT (((((....))))) | 68.8 °C | -20.5 kcal/mol
30 | GAACAACGAAAGTTCTTC (((.(((....))).))) | 38.7 °C | -29.8 kcal/mol
31 | GTGTACACGAAAGTGCAC (((..(((....)))))) | 47.1 °C | -19 kcal/mol
32 | GTTTTGCGAAAGCAAAC (((.(((....)))))) | 46.1 °C | -13.8 kcal/mol
33 | GTTGATGGAAACACCAAC ((((.((....)).)))) | 37 °C | -30.2 kcal/mol
34 | GGCCTGCGAAAGCATGCC (((.(((....))).))) | 58.4 °C | -28.2 kcal/mol
35 | GATCCCCAGGGGATC ((((((...)))))) | 61.9 °C | -33.1 kcal/mol
36 | GCATGGCGAAAGCCACGC ((.((((....)))).)) | 60.9 °C | -17.6 kcal/mol
37 | CGCCTCGGAAACGAAGCG (((.(((....))).))) | 48.3 °C | -25.9 kcal/mol
38 | GAAGCTGGAAACGGCTTC (((((.(....).))))) | 53.4 °C | -42.9 kcal/mol
39 | GATGCGGGAAACCGTGTC ((..(((....)))..)) | 43.7 °C | -26.3 kcal/mol
40 | GGCCCAGGAAACTGGGTC (.(((((....))))).) | 59.8 °C | -34.5 kcal/mol
41 | GCCAGAGGAAACTCTGAC (.(((((....))))).) | 38.6 °C | -18.3 kcal/mol
42 | GCGGCAGCCCGC ((((....)))) | 59.1 °C | -10.3 kcal/mol
43 | GTCCAGGCGAAAGCCGAC (((..(((....)))))) | 37 °C | -9.61 kcal/mol
44 | GTTCACGAAAGTGGCAAC ((((((....)))..))) | 31.4 °C | -8.43 kcal/mol
45 | CAGCTGAAAAGCTG (((((....))))) | 58.6 °C | -25.4 kcal/mol
46 | GATCCAAATTGGATC ((((((...)))))) | 48.3 °C | -31.8 kcal/mol
47 | GCCTGTGGAAACACAAGC ((.((((....)))).)) | 38.6 °C | -22.5 kcal/mol
48 | GCACCCGAAAGGGCTGC ((((((....))).))) | 55.2 °C | -31.4 kcal/mol

Row | Sequence | Tm [1] | folding enthalpy [2]
49 | GAGATCGGAAACGATTTC ((.((((....)))).)) | 42.3 °C | -26.8 kcal/mol
50 | GGACTCGAAAGAGCTTCC ((((((....)))..))) | 35.3 °C | -18.9 kcal/mol
51 | GCGAATTCTCGC ((((....)))) | 47.9 °C | -19.6 kcal/mol
52 | GCGCCCGGAAACAGGCGC (((((.(....).))))) | 66.7 °C | -31.7 kcal/mol
53 | GCGTGACACGC ((((...)))) | 56.8 °C | -22.1 kcal/mol
54 | GTTGGACGAAAGTCAAC (((.(((....)))))) | 48.6 °C | -17.5 kcal/mol
55 | GTACACGGAAACGTGCAC ((.((((....)))).)) | 46.8 °C | -17.9 kcal/mol
56 | GCAGAGCGAAAGCAATGC (((..((....))..))) | 53.9 °C | -21 kcal/mol
57 | GTTGCGGGAAACCGCGAC ((.((((....)))).)) | 60.7 °C | -31 kcal/mol
58 | GCGTTCTTACGC ((((....)))) | 52.8 °C | -27 kcal/mol
59 | CGAGCGGAAACGCAATCG ((((((....)))..))) | 38.7 °C | -19.3 kcal/mol
60 | GCGGAGCGAAAGCCGCGC (((..((....))..))) | 66.1 °C | -21.1 kcal/mol
61 | GGGGACGAAAGTCCTCCC ((((((....)))..))) | 48.3 °C | -10.8 kcal/mol
62 | GATCTAACGTTAGATC ((((((....)))))) | 48.3 °C | -47 kcal/mol
63 | GCAGGGAAACCTGC (((((....))))) | 62.7 °C | -28.1 kcal/mol
64 | GCTGTCGAAAGACCAGC ((((((....))).))) | 51.3 °C | -20.8 kcal/mol
65 | GTAGCACGAAAGTGTAC (((.(((....)))))) | 40.4 °C | -14.2 kcal/mol
66 | GGGTACCGAAAGGTCCCC (((.(((....))).))) | 55.7 °C | -22.9 kcal/mol
67 | GATCCGAGAACGGATC ((((((....)))))) | 54.5 °C | -37.4 kcal/mol
68 | CGTTCGGAAACGATACG ((((((....))).))) | 42.1 °C | -27.1 kcal/mol
69 | GATCGGATGGCCGATC ((((((....)))))) | 56.1 °C | -29.9 kcal/mol
70 | GATCCCATCGGGATC ((((((...)))))) | 67.4 °C | -36.5 kcal/mol
71 | GTGCAGGGAAACCCGCAC ((((.((....)).)))) | 54.9 °C | -42.2 kcal/mol
72 | GAGGCACGAAAGTGCTC (((.(((....)))))) | 45.9 °C | -9.34 kcal/mol

Row | Sequence | Tm [1] | folding enthalpy [2]
73 | GCGAACGTTCGC ((((....)))) | 55.8 °C | -39.5 kcal/mol
74 | GGGACTGGAAACAGTTCC ((.((((....)))).)) | 51.4 °C | -36.1 kcal/mol
75 | GGATTACGAAAGTATCC (((.(((....)))))) | 42.3 °C | -22.2 kcal/mol
76 | GATCGATCAATCGATC ((((((....)))))) | 53.8 °C | -40.9 kcal/mol
77 | GCCCCACGAAAGTGTGGC (((.(((....))).))) | 57.9 °C | -35.9 kcal/mol
78 | GTGAGACGAAAGTCCAC (((.(((....)))))) | 53.8 °C | -22.8 kcal/mol
79 | GGGTGGGGAAACCCGCTC (.(.(((....))).).) | 49.1 °C | -17.7 kcal/mol
80 | GATCCTTATGAGGATC ((((((....)))))) | 53.3 °C | -37.1 kcal/mol
81 | GAAGACGAAAGTCATTTC ((((((....)))..))) | 23.9 °C | -8.24 kcal/mol
82 | GCTTAGCGAAAGCCTAGC (((..((....))..))) | 37.8 °C | -15.6 kcal/mol
83 | GTGGATGGAAACATCTAC ((.((((....)))).)) | 46.8 °C | -31 kcal/mol
84 | GCGGTACCCCGC ((((....)))) | 54.5 °C | -21.6 kcal/mol
85 | GCATTGCGAAAGCGAAGC ((.(.((....)).).)) | 38.9 °C | -14.5 kcal/mol
86 | GATACCGGAAACGGTATC (((((((....))))))) | 65 °C | -34.2 kcal/mol
87 | GTTCAACGAAAGTTTAAC (((.(((....))).))) | 35.2 °C | -22.9 kcal/mol
88 | GAGTAGGGAAACCTATTC ((.((((....)))).)) | 32.5 °C | -25.5 kcal/mol
89 | GCCAGAGCGAAAGCTGGC (((..(((....)))))) | 60 °C | -31.3 kcal/mol
90 | GCGCGCCCGAAAGGGCGC (((..(((....)))))) | 68.4 °C | -4.64 kcal/mol
91 | CGATCGGAAACGAACTCG ((((((....)))..))) | 24.4 °C | -9.8 kcal/mol
92 | GAGTCAGGAAACTGGCTC (((.(((....))).))) | 54.1 °C | -43.1 kcal/mol
93 | GCGTTGGGAAACTAGCGC (((.(.(....).).))) | 47.9 °C | -35.9 kcal/mol

Reference: the array DNA melting data of Ke et al. (doi:10.1101/2024.01.08.574731)
